# Test results as given in ChEMBL document CHEMBL1138243, “Design of mechanism-based inhibitors of transthyretin amyloidosis: studies with biphenyl ethers and new structural templates” (J Med Chem, 2007).
# Activity calls are given as the source filed them. The calls are words filed in the database; no cut-off is given here.
# Tests used:
# Transthyretin [1] = target: T1, Transthyretin (Homo sapiens, UniProt P02766); assay: Inhibition of transthyretin fibril formation at pH 4.4 at 50 uM; format: functional; set-up: scale not given: the % may be the effect or the level left
# Transthyretin [2] = target: T1, Transthyretin; assay: Inhibition of transthyretin fibril formation at pH 4.4; format: functional
# Transthyretin [3] = target: T1, Transthyretin; assay: Inhibition of transthyretin amyloidosis assessed as fibril formation at 21.6 uM at pH 4.4 relative to control; format: functional; set-up: scale not given: the % may be the effect or the level left
# How it was run: (§1)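 WT TTR tetramer (7.2 µM) in pH 7 phosphate/KCl/EDTA was preincubated 1 h at 25 °C with inhibitor (7.2 or 21.6 µM; 1:1 or 1:3) in 1% DMSO. It was then diluted with pH 4.4 acetate/KCl/EDTA buffer and held stagnant 72 h at 37 °C. Turbidity was read at 340 nm as % fibril formation versus untreated (100%). Mean of five experiments.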
# Transthyretin [4] = target: T1, Transthyretin; assay: Stabilization of urea-induced transthyretin dissociation at 5.4 uM at pH 7.2 after […] relative to control
# [5] = Cytotoxicity against TTR-induced […] cells assessed as viability at 50 uM after 72 hrs; format: functional; conditions: Mus musculus, N2a, read-out: Activity
# Neuro2a = assay: Cytotoxicity against […] cells at 50 uM; format: functional, cell-based; conditions: Mus musculus
# Transthyretin [6] = target: T1, Transthyretin; assay: Inhibition of transthyretin amyloidosis assessed as fibril formation at 7.2 uM at pH 4.4 relative to control; format: functional; set-up: scale not given: the % may be the effect or the level left; how it was run: as §1
# Transthyretin [7] = target: T1, Transthyretin; assay: Inhibition of transthyretin fibril formation assessed as turbidity at 21.6 uM at pH 4.4 after 3 hrs; format: functional
# How it was run: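 Kinetics run with 7.2 µM TTR plus 21.6 µM inhibitor at pH 4.4, 37 °C. Turbidity at 340 nm was followed for 3 h. Initial fibrillization rate came from the linear slope of A340 versus time. Three experiments in triplicate.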
# Transthyretin [8] = target: T1, Transthyretin; assay: Inhibition of fibril elongation of preformed transthyretin at […] after 72 hrs by turbidity assay; format: functional
# Transthyretin [9] = target: T1, Transthyretin; assay: Stabilization of urea-induced transthyretin dissociation at 5.4 uM at pH 7.2 after 1 hr relative to control
# Transthyretin [10] = target: T1, Transthyretin; assay: Inhibition of transthyretin amyloidosis assessed as fibril formation pH 4.4 at 100 uM; format: functional
# How it was run: (§2)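 Library screen of acid-mediated TTR fibril formation at pH 4.4 with inhibitor at 100 µM. TTR was at 7.2 µM.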
# Transthyretin [11] = target: T1, Transthyretin; assay: Inhibition of transthyretin fibril formation at pH 4.4 at 100 uM; format: functional; how it was run: as §2
# Transthyretin [12] = target: T1, Transthyretin; assay: Binding affinity to transthyretin at pH 4.4
# How it was run: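 Kd at pH 4.4 measured by fluorescence titration of TTR. Data were fitted to the Adair equation for two binding sites, giving Kd1 and Kd2. Experiments were run in triplicate.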
structure (smiles),measurement,setting,value
COc1cc(CO)ccc1Oc1ccccc1,Activity,Transthyretin [1],61.2%
COc1cc(C(=O)O)ccc1Oc1ccccc1,IC50,Transthyretin [2],41 µM
same,Activity,Transthyretin [1],40%
O=Cc1ccc(Oc2ccccc2)c(O)c1,Activity,Transthyretin [1],112%
O=Cc1ccc(Oc2ccc(Cl)cc2Cl)c(O)c1,Activity,Transthyretin [3],0%
same,Activity,Transthyretin [4],< 5%
same,viability at 50 µM,[5],86%
same,Activity,Neuro2a,Not toxic
same,Activity,Transthyretin [6],0%
same,inhibition,Transthyretin [7],> 80%
same,Activity,Transthyretin [8],Active
same,Activity,Transthyretin [1],0%
OCc1ccc(Oc2ccc(Cl)cc2Cl)c(O)c1,Activity,Transthyretin [3],2.6%
same,Activity,Transthyretin [4],< 5%
same,viability at 50 µM,[5],86%
same,Activity,Neuro2a,Not toxic
same,Activity,Transthyretin [6],12%
same,inhibition,Transthyretin [7],> 80%
same,Activity,Transthyretin [8],Active
same,Activity,Transthyretin [1],11.5%
N[C@H](Cc1cc(I)c(Oc2cc(I)c(O)c(I)c2)c(I)c1)C(=O)O,Activity,Transthyretin [3],7%
same,Activity,Transthyretin [6],48%
same,Activity,Transthyretin [9],27%
same,inhibition,Transthyretin [7],75%
Oc1ccccc1-c1nnc(S)o1,percent fibril formation relative to control,Transthyretin [10],13.8%
same,Activity,Transthyretin [3],0%
same,Activity,Transthyretin [4],< 5%
same,viability at 50 µM,[5],86%
same,Activity,Neuro2a,Not toxic
same,Activity,Transthyretin [6],21%
same,inhibition,Transthyretin [11],86.2%
same,inhibition,Transthyretin [7],> 80%
same,Activity,Transthyretin [8],Active
Oc1cc(CCl)ccc1Oc1ccc(Cl)cc1Cl,Activity,Transthyretin [3],0%
same,Activity,Transthyretin [4],< 5%
same,viability at 50 µM,[5],86%
same,Activity,Neuro2a,Not toxic
same,Activity,Transthyretin [6],5%
same,inhibition,Transthyretin [7],> 80%
same,Activity,Transthyretin [1],0%
COc1cc(CO)ccc1Oc1ccc([N+](=O)[O-])cc1[N+](=O)[O-],Activity,Transthyretin [1],28%
O=C(O)c1ccc(Oc2ccc([N+](=O)[O-])cc2[N+](=O)[O-])c(O)c1,Activity,Transthyretin [1],75%
COc1cc(C=O)ccc1Oc1ccc([N+](=O)[O-])cc1[N+](=O)[O-],Activity,Transthyretin [1],66%
O=C(O)c1ccc(Oc2ccccc2)c(O)c1,Kd,Transthyretin [12]; read-out: Kd,0.027 µM
same,IC50,Transthyretin [2],3.18 µM
same,Activity,Transthyretin [3],5%
same,Activity,Transthyretin [4],< 5%
same,viability at 50 µM,[5],86%
same,Activity,Neuro2a,Not toxic
same,Activity,Transthyretin [6],32%
same,inhibition,Transthyretin [7],> 80%
same,Activity,Transthyretin [8],Active
same,Activity,Transthyretin [1],5%
COc1cc(CCl)ccc1Oc1ccccc1,Kd,Transthyretin [12],Active
same,Activity,Transthyretin [3],0%
same,Activity,Transthyretin [4],< 5%
same,viability at 50 µM,[5],86%
same,Activity,Neuro2a,Not toxic
same,Activity,Transthyretin [6],25%
same,inhibition,Transthyretin [7],> 80%
same,Activity,Transthyretin [8],Active
same,Activity,Transthyretin [1],0%
COc1cc(C(=O)O)ccc1Oc1ccc(Cl)cc1Cl,Activity,Transthyretin [3],0%
same,Activity,Transthyretin [4],< 5%
same,viability at 50 µM,[5],86%
same,Activity,Neuro2a,Not toxic
same,Activity,Transthyretin [6],10%
same,inhibition,Transthyretin [7],> 80%
same,Activity,Transthyretin [8],Active
same,Activity,Transthyretin [1],0%
O=C(Nc1nnc[nH]1)c1c(Cl)ccc(Cl)c1Cl,percent fibril formation relative to control,Transthyretin [10],11.5%
same,Activity,Transthyretin [3],3.6%
same,Activity,Transthyretin [4],< 5%
same,viability at 50 µM,[5],86%
same,Activity,Neuro2a,Not toxic
same,Activity,Transthyretin [6],11%
same,inhibition,Transthyretin [11],88.5%
same,inhibition,Transthyretin [7],> 80%
same,Activity,Transthyretin [8],Active
O=C(O)c1ccc(Oc2ccc(Cl)cc2Cl)c(O)c1,Activity,Transthyretin [3],13.3%
same,viability at 50 µM,[5],86%
same,Activity,Neuro2a,Not toxic
same,Activity,Transthyretin [6],29%
same,Activity,Transthyretin [9],21%
same,inhibition,Transthyretin [7],> 80%
same,Activity,Transthyretin [8],Active
same,Activity,Transthyretin [1],0%
COc1cc(C=O)ccc1Oc1ccccc1,Activity,Transthyretin [3],0%
same,Activity,Transthyretin [4],< 5%
same,viability at 50 µM,[5],86%
same,Activity,Neuro2a,Not toxic
same,Activity,Transthyretin [6],12%
same,inhibition,Transthyretin [7],> 80%
same,Activity,Transthyretin [8],Active
same,Activity,Transthyretin [1],0%
O=Cc1ccc(Oc2ccc([N+](=O)[O-])cc2[N+](=O)[O-])c(O)c1,Activity,Transthyretin [1],40.5%
Oc1cc(Cl)ccc1Oc1ccc(Cl)cc1Cl,Activity,Transthyretin [3],66%
same,Activity,Transthyretin [6],75%
same,Activity,Transthyretin [9],47%
same,inhibition,Transthyretin [7],62%
same,Activity,Transthyretin [1],41%
COc1cc(CO)ccc1Oc1ccc([N+](=O)[O-])cc1,Activity,Transthyretin [1],89.5%
O=C(NC(c1ccco1)c1cc(Cl)c2cccnc2c1O)c1cccnc1 (stereo unspecified),percent fibril formation relative to control,Transthyretin [10],36.7%
same,inhibition,Transthyretin [11],63.3%
O=C(NC(c1ccccc1)c1cc(Cl)c2cccnc2c1O)c1cccnc1 (stereo unspecified),percent fibril formation relative to control,Transthyretin [10],29.6%
same,inhibition,Transthyretin [11],70.4%
O=C(O)CCc1nc(-c2cccs2)no1,percent fibril formation relative to control,Transthyretin [10],32.1%
same,inhibition,Transthyretin [11],67.9%
O=C(O)C1CSC(c2ccc(Cl)cc2)N1 (stereo unspecified),percent fibril formation relative to control,Transthyretin [10],142%
same,inhibition,Transthyretin [11],0%
Cc1nc2c(ccc3ccccc32)c(O)c1CN1CCOCC1,percent fibril formation relative to control,Transthyretin [10],69.6%
same,inhibition,Transthyretin [11],30.4%
COc1cc(C(=O)O)ccc1Oc1ccc([N+](=O)[O-])cc1[N+](=O)[O-],Activity,Transthyretin [1],48%
O=C(NC1CC1)c1cc(Sc2cccc(Cl)c2)nc2ccccc12,percent fibril formation relative to control,Transthyretin [10],41.8%
same,inhibition,Transthyretin [11],58.2%
O=C(O)C1CSC(c2ccc(O)cc2)N1 (stereo unspecified),percent fibril formation relative to control,Transthyretin [10],120%
same,inhibition,Transthyretin [11],0%
COc1cc(COC(C)=O)ccc1Oc1ccc([N+](=O)[O-])cc1[N+](=O)[O-],Activity,Transthyretin [1],69%
COc1ccc(/C=C2\SC(=S)N(c3ccc(O)cc3)C2=O)cc1,percent fibril formation relative to control,Transthyretin [10],281%
same,inhibition,Transthyretin [11],0%
COc1cc(CCl)ccc1Oc1ccc(Cl)cc1Cl,Activity,Transthyretin [3],0%
same,Activity,Transthyretin [4],< 5%
same,viability at 50 µM,[5],86%
same,Activity,Neuro2a,Not toxic
same,Activity,Transthyretin [6],26%
same,inhibition,Transthyretin [7],> 80%
same,Activity,Transthyretin [8],Active
same,Activity,Transthyretin [1],0%
Cc1ccc2nc(Nc3nc(O)c4ccccc4n3)nc(C)c2c1,percent fibril formation relative to control,Transthyretin [10],68.9%
same,inhibition,Transthyretin [11],31.1%
CSC1=NSC2=NC(=O)/C(=C\c3ccc(Cl)cc3)C(=N)N12,percent fibril formation relative to control,Transthyretin [10],67.1%
same,inhibition,Transthyretin [11],32.9%
COc1ccc(NC(=S)N(CCCN2CCOCC2)Cc2cccs2)cc1,percent fibril formation relative to control,Transthyretin [10],102%
same,inhibition,Transthyretin [11],0%
Fc1ccccc1NC(=S)N(CCCN1CCOCC1)Cc1cccnc1,percent fibril formation relative to control,Transthyretin [10],99.3%
same,inhibition,Transthyretin [11],0.7%
CCOC(=O)c1c(N)sc(C(=O)NC2CCCCC2)c1C,percent fibril formation relative to control,Transthyretin [10],58.1%
same,inhibition,Transthyretin [11],41.9%
COc1cc(CCl)ccc1Oc1ccc([N+](=O)[O-])cc1[N+](=O)[O-],Activity,Transthyretin [1],79%
O=C1/C(=C/c2ccc(Cl)cc2Cl)SC(=S)N1c1ccc(O)cc1,percent fibril formation relative to control,Transthyretin [10],291%
same,inhibition,Transthyretin [11],0%
